From PubChem BioAssay AID489030 (Sanford-Burnham Center for Chemical Genomics, 2010)
Hit rate of the full screen: of about 330,000 compounds, about 2,400 (0.73%) were called active. How the source made its calls: active means inhibition of at least 40% at 20 µM; inactive means the rest. Only a selection was taken, and actives are over-represented in it overall.

The compounds below were run against Apoptotic protease-activating factor 1 (Homo sapiens) (UniProt O14727) (assay: inhibitors of human Apaf-1 apoptosome, primary screen, biochemical, DEVD-Rh110 fluorescence, uHTS (AID 489030;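 further: plate controls were DMSO wells for no effect and DEVD-CHO caspase inhibitor wells for full effect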)). Conditions: reconstituted apoptosome caspase-3 activity, at 20 µM, active compounds read high.
Sequence of Apoptotic protease-activating factor 1 (Homo sapiens) (O14727 whole entry, looked up): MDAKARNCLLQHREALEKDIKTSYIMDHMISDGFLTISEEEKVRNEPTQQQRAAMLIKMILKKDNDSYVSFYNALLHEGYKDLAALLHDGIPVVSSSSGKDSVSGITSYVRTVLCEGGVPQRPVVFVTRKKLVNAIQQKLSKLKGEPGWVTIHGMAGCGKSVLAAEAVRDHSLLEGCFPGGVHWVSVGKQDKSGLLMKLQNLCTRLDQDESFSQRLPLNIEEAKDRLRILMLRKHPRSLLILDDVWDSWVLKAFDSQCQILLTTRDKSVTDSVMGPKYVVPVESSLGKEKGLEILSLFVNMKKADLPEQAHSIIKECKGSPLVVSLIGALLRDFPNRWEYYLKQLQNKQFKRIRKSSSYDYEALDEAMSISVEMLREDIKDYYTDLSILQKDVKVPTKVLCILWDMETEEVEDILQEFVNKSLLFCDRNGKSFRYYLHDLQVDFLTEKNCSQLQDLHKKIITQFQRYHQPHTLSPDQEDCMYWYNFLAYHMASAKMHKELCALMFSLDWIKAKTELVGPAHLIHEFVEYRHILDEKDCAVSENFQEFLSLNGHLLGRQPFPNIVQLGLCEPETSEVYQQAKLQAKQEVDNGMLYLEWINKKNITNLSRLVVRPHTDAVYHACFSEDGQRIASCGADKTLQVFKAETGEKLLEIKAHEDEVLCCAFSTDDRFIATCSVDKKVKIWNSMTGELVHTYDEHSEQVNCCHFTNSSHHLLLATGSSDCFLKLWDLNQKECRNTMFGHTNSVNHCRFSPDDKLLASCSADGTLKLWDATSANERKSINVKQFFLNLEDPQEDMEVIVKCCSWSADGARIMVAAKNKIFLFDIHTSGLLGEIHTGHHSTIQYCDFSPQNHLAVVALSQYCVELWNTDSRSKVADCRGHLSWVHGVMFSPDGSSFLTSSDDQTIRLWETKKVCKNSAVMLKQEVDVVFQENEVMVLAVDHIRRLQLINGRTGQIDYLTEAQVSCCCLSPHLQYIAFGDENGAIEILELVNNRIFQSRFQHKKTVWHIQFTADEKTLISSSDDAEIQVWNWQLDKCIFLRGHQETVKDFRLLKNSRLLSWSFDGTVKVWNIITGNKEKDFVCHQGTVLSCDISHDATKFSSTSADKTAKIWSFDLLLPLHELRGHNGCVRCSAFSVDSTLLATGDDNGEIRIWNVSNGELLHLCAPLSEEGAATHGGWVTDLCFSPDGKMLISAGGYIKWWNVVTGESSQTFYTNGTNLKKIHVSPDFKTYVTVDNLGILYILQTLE
Summary of the method: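 Medium: Hepes buffer, pH 7.5 / System: biochemical Apaf-1 apoptosome reconstitution / Measured by: Rh110 fluorescence, excitation 480 nm, emission 540 nm / Times: compound with Apaf-1, dATP, procaspase-3 30 min, then 50 min reaction, room temperature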
In the case of Clc1ccc(CSc2nnc3c(n2)[nH]c2ccccc23)cc1, the inhibition is reported as 11.3% (inactive). For CC(Oc1ccc(Cl)cc1)c1ccnn1S(C)(=O)=O (centres undefined), the inhibition was 0.147% (inactive). With CCN(CC)CCCSc1nc2ccccc2s1 the inhibition was -0.516% (inactive). CCOC(=O)CCC(=O)OCC(=O)NC(C)C1CC2CCC1C2 (centres undefined) was tested, and the inhibition was 3.06% (inactive). In the case of COCCn1nnnc1C(c1cc2ccc(OC)cc2[nH]c1=O)N1CCc2ccccc2C1 (centres undefined), the inhibition is reported as 56.8% (active). With CCOc1ccccc1NC(=O)Cn1nnc(C(=O)NCc2cccs2)c1N the inhibition was -4.26% (inactive). For CCN1C(=O)N[C@@H](c2ccccc2)C(C(=O)OC)=C1C, the inhibition was -2.25% (inactive). In the case of COc1ccc(NS(=O)(=O)c2ccc3oc(SCC(N)=O)nc3c2)cc1, the inhibition is reported as 4.33% (inactive). With CN(C)c1ccc(/C=N/Nc2cc(N3CCOCC3)nc(N3CCOCC3)n2)cc1 the inhibition was 1.31% (inactive). For CC1CC(=O)Nc2ccccc2N1S(=O)(=O)c1cccs1 (centres undefined), the inhibition was -4.75% (inactive). For O=C(CN1CCOCC1)N/N=C/c1ccc(-c2ccc(Br)cc2)o1, the inhibition was -12% (inactive). For CCC/C=C(\CCC)C(NC(=O)Cc1ccccc1)c1ccc(C(=O)OC)cc1 (centres undefined), the inhibition was 7.48% (inactive). CCCCn1c(N)c(N(CCC(C)C)C(=O)c2ccc([N+](=O)[O-])o2)c(=O)[nH]c1=O was tested, and the inhibition was 5.92% (inactive). In the case of Cc1ccc(C(C)C)cc1OCC(=O)Nc1ccccc1N1CCCC1, the inhibition is reported as 16.1% (inactive). For CCC(CO)Oc1cc(NC(=O)c2cccc3ccccc23)c2ncn(C(C)C)c2c1 (centres undefined), the inhibition was 29.6% (inactive). CCCCNC(=O)C(C)N(CCN(C)C)C(=O)CCCN1C(=O)NC(c2ccc(Cl)cc2)C(C(=O)OCc2ccccc2)=C1C (centres undefined) was tested, and the inhibition was 57.1% (active). Cc1ccc(S(=O)(=O)N2CCN(c3ccccc3)CC2)cc1C was tested, and the inhibition was 14.9% (inactive). In the case of CC(=O)c1ccc(S(=O)(=O)Nc2ccc(C(=O)NCC(c3ccccc3)N(C)C)cc2)cc1 (centres undefined), the inhibition is reported as -18.1% (inactive). For O=C(NCC1CC1)c1onc(CSc2ccccc2)c1C(=O)NCC1CC1, the inhibition was 14.7% (inactive). With Cc1[nH]n(-c2ccccc2)c(=O)c1/C=N/NC(=O)c1ccoc1C the inhibition was 61.5% (active). In the case of Cc1ccc(N=C2NC(=O)/C(=C/C=C/c3ccco3)S2)cc1C, the inhibition is reported as 61.8% (active). With CCCCN1C(N)=NC[C@@H]1Cc1ccccc1 the inhibition was 13.2% (inactive). For CCOC(=O)c1sc(C)c2c1NC(C)(c1cccc3ccccc13)NC2=O (centres undefined), the inhibition was 28% (inactive). Cc1nn(C)c(C)c1CN(C(=O)CCc1nnc(Cc2c[nH]c3ccccc23)o1)C(C)C was tested, and the inhibition was -6.13% (inactive). COCCNC(=O)c1snc2ccc(Cl)cc12 was tested, and the inhibition was -26% (inactive). With COCCNC(=O)c1ccc(Cn2c(SCC(=O)NCC3CCCO3)nc3ccc(Br)cc3c2=O)cc1 (centres undefined) the inhibition was -13.8% (inactive). With Cc1cc2oc3ccc(NCCC4CCCN4C)cc3c(=O)c2cc1C (centres undefined) the inhibition was 46.9% (active). In the case of CCOCCCNS(=O)(=O)Cc1ccccc1, the inhibition is reported as 5.85% (inactive). For Cc1nn(C)cc1N1C(=O)c2cccc3c(N)ccc(c23)C1=O, the inhibition was 12.4% (inactive). CCCCn1c(N)c(N(CCOC)C(=O)c2cccc(OCc3ccccc3)c2)c(=O)[nH]c1=O was tested, and the inhibition was 0.864% (inactive). With CCn1c(CN2C(=O)CSc3ccccc32)n[nH]c1=S the inhibition was -18.9% (inactive). C/C(=N\NC(=O)CSc1nc2ccccc2c(=O)n1-c1ccccc1C)c1cccs1 was tested, and the inhibition was 19.1% (inactive). With NC(N)=NCCCc1cn(CC(=O)N2CCNCC2)nn1 the inhibition was 40.2% (active). For O=c1cc(CN2CCN(S(=O)(=O)/C=C/c3ccccc3)CC2)c2ccc(O)cc2o1, the inhibition was 21.6% (inactive). For CCN(CC)CCOc1ccc2c(c1)C(=NNC(=O)c1ccccn1)c1cc(OCCN(CC)CC)ccc1-2, the inhibition was 52.5% (active). CCOC(=O)C1CCN(S(=O)(=O)c2c(C)noc2C)CC1 was tested, and the inhibition was 1.33% (inactive). In the case of CCOc1ccc(NCCC(=O)c2ccc3c(c2)OCO3)cc1, the inhibition is reported as 4.39% (inactive). For CCOC(=O)C1CCCN(C(=O)c2cccc(S(=O)(=O)N3CCOCC3)c2)C1 (centres undefined), the inhibition was -8.74% (inactive). With C=C(C)CSc1nc(N)c2c3c(sc2n1)CCC3 the inhibition was -16.8% (inactive). With CCOC(=O)c1cnc(SC)nc1Sc1ccc(Cl)cc1Cl the inhibition was 14% (inactive). In the case of C/C(=N\NC(=O)c1cc(-c2ccc(O)cc2)nc2ccccc12)c1cccnc1, the inhibition is reported as 7.65% (inactive). With CC(=O)n1c(C=Nc2ccccc2)c(O)c2ccccc21 the inhibition was 5.41% (inactive). With CCCNC(=O)c1ccc(N2CCC3(CC2)CC(c2cccc(Br)c2)=NO3)c(NC(=O)c2ccco2)c1 the inhibition was 14.2% (inactive). For CCN(CC)S(=O)(=O)c1cc([N+](=O)[O-])ccc1NNC(=O)Nc1ccccc1, the inhibition was 7.25% (inactive). In the case of Cc1ccc(-c2cccc([C@H]3[C@@H]4C=CC[C@@H](C)[C@@H]4C(=O)N3Cc3ccccc3)c2)cc1, the inhibition is reported as 19.9% (inactive). In the case of CCOc1[nH]n(-c2ccc(Cl)cc2)c(=O)c1C=Nc1ccc(O)cc1, the inhibition is reported as 66.9% (active). For O=C1Nc2ccc([N+](=O)[O-])cc2C1=Nc1cccc(CO)c1, the inhibition was 41.2% (active). In the case of CN(CC(=O)Nc1ccccc1Cl)C(=O)c1ccccc1SCC(=O)N1CCCC1, the inhibition is reported as -3.37% (inactive). For Nc1ccc2nn(-c3ccc(Cl)cc3)nc2c1, the inhibition was 83.8% (active). For CCOC(=O)N1CCN(C(=O)COCc2cc(-c3ccc4c(c3)OCO4)on2)CC1, the inhibition was 15.6% (inactive). For CN(C)/C=C(\C#N)C(=O)c1cccnc1Oc1ccc(F)cc1F, the inhibition was -17.9% (inactive). With COc1ccc(NS(=O)(=O)c2cccc3nsnc23)cc1Cl the inhibition was -0.325% (inactive). With C=CCNc1nc(N)c(C(=C(C#N)C#N)c2ccccc2)s1 the inhibition was 10.1% (inactive). For CN(C)CCCN(C(=O)c1ccc(S(=O)(=O)N2CCCCCC2)cc1)c1nc2ccc(Br)cc2s1, the inhibition was 60.4% (active). COC(=O)C[n+]1cccc2ccccc21 was tested, and the inhibition was -1.6% (inactive). With CC(=O)Nc1ccc(OCCC[n+]2cccc(C(=O)[O-])c2)cc1 the inhibition was 0.989% (inactive). For Cc1nc2ccccc2nc(C)c1=NOCc1ccc(Cl)cc1Cl, the inhibition was 8.52% (inactive). In the case of CSc1ccc(CCNC(=O)C2CCN(c3nnc(-n4cccc4)s3)CC2)cc1, the inhibition is reported as 0.72% (inactive). COc1ccc(CCN2CC(C(=O)NCCN3CCNC3=O)CCC2=O)cc1 (centres undefined) was tested, and the inhibition was 0.96% (inactive). In the case of CCOc1cc(NC(=S)NCCCN(C)C)c(OCC)cc1NC(=O)C1CC1, the inhibition is reported as -14.8% (inactive). CCC(=O)NCc1cc(-c2nn(C)c(=O)c3ccccc23)ccc1OC was tested, and the inhibition was -10.9% (inactive). With Cc1cccc(C)c1Nc1nnc(SCC(=O)NCCCN2CCCC2=O)s1 the inhibition was -3.15% (inactive). In the case of COc1cc(C(=O)NC2CCN(Cc3ccccc3)CC2)cc(Cl)c1OC(C)C, the inhibition is reported as 4.18% (inactive). In the case of CC(C)n1cnc2c(NCc3ccccc3)cc(N[C@@H](CO)Cc3ccccc3)cc21, the inhibition is reported as 94.5% (active). In the case of Oc1ccc(N=Cc2sc3ccccc3c2Cl)cc1, the inhibition is reported as 64.8% (active). COc1ccc(-n2nnnc2SCC(=O)c2ccc(OC)c(OC)c2)cc1 was tested, and the inhibition was 1% (inactive). O=C(COC(=O)c1ccc(O)cc1O)NNC(=O)c1cccs1 was tested, and the inhibition was -6.93% (inactive). CC1CCC2(CC1)NC(=O)N(CC(=O)c1ccc3c(c1)OCO3)C2=O (centres undefined) was tested, and the inhibition was -10.1% (inactive). For COc1ccc(NC(=O)CCNS(=O)(=O)c2ccc3c(c2)c(=O)n(C)c(=O)n3C)cc1OC, the inhibition was -6.12% (inactive). With O=C(CCNS(=O)(=O)c1ccccc1)NCCCc1ccccc1 the inhibition was 4.81% (inactive). CCOC(=O)c1ccc2c(c1)nc(SCC(=O)NC(C)C)n2CC was tested, and the inhibition was -14.5% (inactive). CCCCn1c(N)c(N(CC(C)C)C(=O)c2cccc(S(=O)(=O)N3CCN(C(C)=O)CC3)c2)c(=O)[nH]c1=O was tested, and the inhibition was 6.93% (inactive). For O=C1COc2ccc(S(=O)(=O)Nc3ccc(OC(F)(F)F)cc3)cc2N1, the inhibition was 11.8% (inactive). With CCN(c1ccc2c(c1)OCO2)S(=O)(=O)c1cc(Br)cc2c1N(C(=O)C1CC1)CC2 the inhibition was 21.5% (inactive). In the case of CCn1cc(CN2CCC(C(=O)Nc3cccc(-c4cccc(Cl)c4)c3)CC2)c(C)n1, the inhibition is reported as 40.5% (active). In the case of CCCC[C@@H]1CN=C(N)N1CCCC, the inhibition is reported as 8.23% (inactive). With Cc1ccc(NC(=O)c2oc3ccccc3c2C)c([N+](=O)[O-])c1 the inhibition was 4.97% (inactive). In the case of C=CCn1c(C(C)NC(=O)CC)nc2ccccc21 (centres undefined), the inhibition is reported as -0.828% (inactive). In the case of COc1ccc(C(CNC(=O)c2ccc(NS(=O)(=O)c3ccc(F)c(C)c3)cc2)N(C)C)cc1 (centres undefined), the inhibition is reported as 26% (inactive). For COc1ccccc1-c1sc2ccccc2c1-c1ccc(C(C)=O)cc1, the inhibition was 21.9% (inactive). In the case of CCCOC(=O)c1c(NC(=O)c2cnn3c2NC(c2ccccc2)CC3C(F)(F)F)sc2c1CCCC2 (centres undefined), the inhibition is reported as -7.9% (inactive). In the case of COc1ccc(-c2nc3cc(C)ccn3c2NC2CCCCC2)cc1SC1CCCCC1, the inhibition is reported as 48.4% (active). c1ccc(CSc2nnc(-c3ccco3)c(-c3ccco3)n2)cc1 was tested, and the inhibition was 49.6% (active). For CC(C)Cn1c(N)c(C(=O)NCc2cccs2)c2nc3ccccc3nc21, the inhibition was 63.4% (active). With CCOc1ccc(C(=O)CCN2CCOCC2)cc1 the inhibition was 2.64% (inactive). In the case of Cc1occc1C(=O)N/N=C/c1ccc(-c2cccc([N+](=O)[O-])c2)o1, the inhibition is reported as 10.6% (inactive). In the case of CCCCN(CCCC)CCC(O)c1cc2c(Cl)cc(Cl)cc2c2cc(C(F)(F)F)ccc12 (centres undefined), the inhibition is reported as 48.9% (active). With O=C(CS(=O)(=O)c1cn(Cc2cccc(F)c2)c2ccccc12)N1CCCCC1 the inhibition was 18.4% (inactive). O=C1NC(c2ccc(-c3ccccc3[N+](=O)[O-])o2)C(C(=O)c2ccc(Cl)cc2)C(O)(C(F)(F)F)N1 (centres undefined) was tested, and the inhibition was 36.8% (inactive).
